From PubChem BioAssay AID588422 (The Scripps Research Institute Molecular Screening Center, 2011)
Active and inactive are the calls of the source.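 The calls were made as follows: active = IC50 at or below 1 µM; inactive = the rest.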

Molecular target: Protein-arginine deiminase type-4 (Homo sapiens) (UniProt Q9UM07)
Assay: PAD4 enzyme inhibition potency, late-stage follow-up, biochemical, BAEE substrate, citrulline absorbance, 0-60 µM range (AID 588422)
Details: recombinant PAD4, BAEE citrulline colorimetric absorbance
In short: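 Material: recombinant PAD4. Amount: 0.2 µM enzyme. Measured by: citrulline colour reaction, A540. Schedule: 15 min preincubation, 15 min substrate reaction. Controls: DMSO-treated enzyme as uninhibited reference. Replicates: duplicate measurements per concentration. Medium: Tris pH 7.6, 2 mM DTT, 10 mM CaCl2.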

Chain of Protein-arginine deiminase type-4 (Homo sapiens) (Q9UM07 whole entry, looked up): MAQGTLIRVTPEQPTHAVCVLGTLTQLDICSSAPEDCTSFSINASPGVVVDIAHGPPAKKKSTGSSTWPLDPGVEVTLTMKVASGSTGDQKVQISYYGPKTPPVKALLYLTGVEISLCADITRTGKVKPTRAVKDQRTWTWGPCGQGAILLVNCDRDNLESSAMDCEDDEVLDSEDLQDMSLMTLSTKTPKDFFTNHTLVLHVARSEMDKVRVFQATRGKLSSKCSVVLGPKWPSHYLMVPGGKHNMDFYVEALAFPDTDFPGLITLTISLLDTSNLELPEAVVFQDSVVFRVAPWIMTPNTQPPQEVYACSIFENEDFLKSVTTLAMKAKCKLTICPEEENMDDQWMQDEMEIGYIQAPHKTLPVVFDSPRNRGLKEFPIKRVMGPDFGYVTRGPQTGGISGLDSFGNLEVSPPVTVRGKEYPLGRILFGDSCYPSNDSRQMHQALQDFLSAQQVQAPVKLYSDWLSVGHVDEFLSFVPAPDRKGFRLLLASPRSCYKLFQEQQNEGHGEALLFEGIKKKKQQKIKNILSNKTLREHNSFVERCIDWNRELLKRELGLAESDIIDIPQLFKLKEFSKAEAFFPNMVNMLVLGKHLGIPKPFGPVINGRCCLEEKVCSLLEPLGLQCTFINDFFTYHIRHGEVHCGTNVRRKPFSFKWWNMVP

IC50: inactive
SMILES: COC(=O)c1cccc(-c2ccc3c(n2)C(=O)C(Br)=CC3=O)n1
